Measurements: ChEMBL document CHEMBL4428127, “Discovery of 5-Phenyl-N-(pyridin-2-ylmethyl)-2-(pyrimidin-5-yl)quinazolin-4-amine as a Potent I Kur Inhibitor” (ACS Med Chem Lett, 2016)

Tests used:
[1] = target: T1, Potassium voltage-gated channel subfamily A member 5 (Homo sapiens, UniProt P22460); assay: Inhibition of human Kv1.5 transfected in mouse LTK cells at 0.3 uM; format: cell-based
[2] = target: T1, Potassium voltage-gated channel subfamily A member 5; assay: Inhibition of human Kv1.5 transfected in mouse LTK cells; format: cell-based
[3] = target: Voltage-gated inwardly rectifying potassium channel KCNH2 (Homo sapiens, UniProt Q12809); assay: Inhibition of human ERG expressed in HEK293 cells by thallium flux assay; format: cell-based
Voltage-gated inwardly rectifying potassium channel KCNH2, sequence (Q12809 whole entry): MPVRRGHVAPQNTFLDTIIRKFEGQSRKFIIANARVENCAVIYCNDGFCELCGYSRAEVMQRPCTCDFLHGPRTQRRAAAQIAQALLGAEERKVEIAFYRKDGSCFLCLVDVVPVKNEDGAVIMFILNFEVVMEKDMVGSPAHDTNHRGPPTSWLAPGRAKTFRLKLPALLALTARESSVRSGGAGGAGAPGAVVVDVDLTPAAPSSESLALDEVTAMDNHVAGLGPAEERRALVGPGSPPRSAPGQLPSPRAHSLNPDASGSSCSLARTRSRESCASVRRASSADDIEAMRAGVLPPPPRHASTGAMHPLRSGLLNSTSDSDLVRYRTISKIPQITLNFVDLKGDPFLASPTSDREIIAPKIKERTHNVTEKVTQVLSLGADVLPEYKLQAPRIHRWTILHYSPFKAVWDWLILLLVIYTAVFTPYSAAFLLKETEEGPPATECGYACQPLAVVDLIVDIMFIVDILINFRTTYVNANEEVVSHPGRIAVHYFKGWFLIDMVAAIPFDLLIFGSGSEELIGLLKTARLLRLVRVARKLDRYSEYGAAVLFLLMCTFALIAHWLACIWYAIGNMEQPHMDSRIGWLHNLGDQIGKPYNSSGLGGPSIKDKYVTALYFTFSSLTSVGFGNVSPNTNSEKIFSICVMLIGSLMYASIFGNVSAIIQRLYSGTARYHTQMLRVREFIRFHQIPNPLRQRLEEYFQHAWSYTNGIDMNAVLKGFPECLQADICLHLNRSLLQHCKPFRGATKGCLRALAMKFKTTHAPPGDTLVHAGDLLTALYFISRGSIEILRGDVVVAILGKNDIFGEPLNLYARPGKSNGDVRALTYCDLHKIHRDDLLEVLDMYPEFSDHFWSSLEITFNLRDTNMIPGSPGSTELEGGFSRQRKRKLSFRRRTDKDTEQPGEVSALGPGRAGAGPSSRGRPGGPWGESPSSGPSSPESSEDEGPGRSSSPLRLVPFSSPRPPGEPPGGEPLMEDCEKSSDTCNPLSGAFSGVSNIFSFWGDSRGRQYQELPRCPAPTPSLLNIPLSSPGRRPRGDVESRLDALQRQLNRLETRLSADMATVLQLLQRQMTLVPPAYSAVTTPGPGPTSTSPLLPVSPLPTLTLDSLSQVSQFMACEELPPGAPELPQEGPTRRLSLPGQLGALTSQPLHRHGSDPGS

hERG (KCNH2) [4] = target: T2, hERG (KCNH2) (Homo sapiens, UniProt Q12809); assay: Inhibition of human ERG expressed in HEK293 cells at 1 uM by thallium flux assay; format: cell-based; settings: HEK293 cells that express hERG
T2 sequence (Q12809 whole entry): as above

hERG (KCNH2) [5] = target: T2, hERG (KCNH2); assay: Inhibition of human ERG expressed in HEK293 cells at 0.3 uM by thallium flux assay; format: cell-based; settings: HEK293 cells that express hERG
[6] = Half life in Sprague-Dawley rat hemodynamic/VERP model at 2 mg/kg, iv; format: ADME, organism-based; settings: in vivo
[7] = Stability in rat liver microsomes; format: ADME, Microsome
[8] = Clearance in Sprague-Dawley rat hemodynamic/VERP model at 2 mg/kg, iv; format: ADME, organism-based; settings: in vivo
Oryctolagus cuniculus = assay: Increase in atrial effective refractory period in rabbit at 3 mg/kg, iv as 30 mins infusion measured at 20 mins; format: functional
How it was run: (§1)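 Anesthetized rabbits given 3 mg/kg i.v. in DMF vehicle, infused over 30 min, n = 3–4. Atrial ERP, VERP, QTc (Delta QTc cf), systolic and mean blood pressure, and heart rate recorded as change at 20 min. Plasma concentration sampled at the end of infusion.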

[9] = Volume of distribution at steady state in Sprague-Dawley rat hemodynamic/VERP model at 2 mg/kg, iv; format: ADME, organism-based; settings: in vivo, read-out: Vdss
[10] = Toxicity in rabbit assessed as change in systolic blood pressure at 3 mg/kg, iv as 30 mins infusion measured at 20 mins; format: organism-based, Oryctolagus cuniculus; settings: in vivo; how it was run: as §1
Rattus norvegicus = assay: Pro-arrhythmic activity in rat assessed as increase in ventricular effective refractory period at 10 mg/kg, iv as 10 mins infusion; format: ADME, organism-based; settings: in vivo
How it was run: (§2)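 Rats fitted with a multielectrode catheter in the left ventricle to record ventricular effective refractory period. Dose 10 mg/kg i.v. infused over 10 min, n = 2. Percent VERP increase reported together with the plasma concentration reached.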

[11] = Toxicity in rabbit assessed as change in heart rate at 3 mg/kg, iv as 30 mins infusion measured at 20 mins; format: organism-based, Oryctolagus cuniculus; settings: in vivo; how it was run: as §1
[12] = Toxicity in rabbit assessed as change in mean blood pressure at 3 mg/kg, iv as 30 mins infusion measured at 20 mins; format: organism-based, Oryctolagus cuniculus; settings: in vivo; how it was run: as §1
[13] = Plasma concentration in rabbit at 3 mg/kg, iv as 30 mins infusion; format: ADME, organism-based, Oryctolagus cuniculus; how it was run: as §1
[14] = Pro-arrhythmic activity in rat assessed as plasma concentration required to increase 98 +/- 3% ventricular effective refractory period at 10 mg/kg, iv as 10 mins infusion; format: ADME, organism-based; how it was run: as §2
[15] = Half life in Sprague-Dawley rat hemodynamic/VERP model at 5 mg/kg, po; format: ADME, organism-based; settings: in vivo
[16] = Oral bioavailability in Sprague-Dawley rat hemodynamic/VERP model at 5 mg/kg; format: ADME, organism-based; settings: in vivo
[17] = Metabolic stability in mouse liver microsomes assessed as parent compound remaining at 10 mins; format: ADME, Microsome; settings: read-out: Stability
How it was run: (§3)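 Compound incubated with rat or mouse liver microsomes; percent parent remaining measured at 10 min.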

[18] = Metabolic stability in rat liver microsomes assessed as parent compound remaining at 10 mins; format: ADME, Microsome; settings: read-out: Stability; how it was run: as §3
Cytochrome P450 2C19 [19] = target: T3, Cytochrome P450 2C19 (Homo sapiens, UniProt P33261); assay: Inhibition of CYP2C19 (unknown origin) at 1 uM; format: ADME
T3 sequence (P33261 whole entry): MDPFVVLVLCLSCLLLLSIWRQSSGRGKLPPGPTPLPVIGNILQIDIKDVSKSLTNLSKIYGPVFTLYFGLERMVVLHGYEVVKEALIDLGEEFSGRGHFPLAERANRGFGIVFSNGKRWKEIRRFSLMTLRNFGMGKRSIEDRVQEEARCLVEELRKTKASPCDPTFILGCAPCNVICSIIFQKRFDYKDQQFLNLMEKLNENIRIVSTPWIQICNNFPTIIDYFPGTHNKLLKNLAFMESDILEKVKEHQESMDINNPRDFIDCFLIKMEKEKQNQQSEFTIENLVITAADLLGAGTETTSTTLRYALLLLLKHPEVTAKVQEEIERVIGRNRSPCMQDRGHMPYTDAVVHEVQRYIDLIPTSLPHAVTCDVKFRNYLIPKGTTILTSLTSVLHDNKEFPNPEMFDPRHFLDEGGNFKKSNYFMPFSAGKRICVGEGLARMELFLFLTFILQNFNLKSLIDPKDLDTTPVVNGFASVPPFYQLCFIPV

Cytochrome P450 2C9 [20] = target: T4, Cytochrome P450 2C9 (Homo sapiens, UniProt P11712); assay: Inhibition of CYP2C9 (unknown origin) at 1 uM; format: ADME
T4 sequence (P11712 whole entry, the tested form may be a part): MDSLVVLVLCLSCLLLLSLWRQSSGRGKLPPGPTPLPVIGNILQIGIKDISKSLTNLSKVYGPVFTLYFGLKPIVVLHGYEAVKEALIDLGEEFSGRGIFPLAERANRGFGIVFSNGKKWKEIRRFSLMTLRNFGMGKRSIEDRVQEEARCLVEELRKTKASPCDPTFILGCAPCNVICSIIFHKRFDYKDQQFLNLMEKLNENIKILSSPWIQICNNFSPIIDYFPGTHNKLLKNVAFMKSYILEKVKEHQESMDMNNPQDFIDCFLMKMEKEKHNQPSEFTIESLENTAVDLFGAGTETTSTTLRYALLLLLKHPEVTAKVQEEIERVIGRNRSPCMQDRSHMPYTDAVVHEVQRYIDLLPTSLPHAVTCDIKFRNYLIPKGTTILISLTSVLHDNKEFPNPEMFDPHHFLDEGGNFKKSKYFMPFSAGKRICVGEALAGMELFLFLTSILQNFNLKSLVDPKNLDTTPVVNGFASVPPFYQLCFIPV

[21] = Drug uptake in brain of rat VERP model at 10 mg/kg, iv as 5 mins infusion measured 10 mins post dose; format: ADME, organism-based; settings: read-out: Drug uptake
How it was run: (§4)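 Rat VERP model, i.v. infusion over 5 min at 3 or 10 mg/kg. Plasma and brain concentrations measured 10 min after the end of infusion.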

[22] = Plasma concentration in rat VERP model at 10 mg/kg, iv as 5 mins infusion measured 10 mins post dose; format: ADME, organism-based; how it was run: as §4
Cytochrome P450 2C19 [23] = target: T3, Cytochrome P450 2C19; assay: Inhibition of CYP2C19 (unknown origin) at 3 uM; format: ADME
[24] = Drug uptake in brain of rat VERP model at 3 mg/kg, iv as 5 mins infusion measured 10 mins post dose; format: ADME, organism-based; settings: read-out: Drug uptake; how it was run: as §4
Cytochrome P450 2C9 [25] = target: T4, Cytochrome P450 2C9; assay: Inhibition of CYP2C9 (unknown origin) at 4 uM; format: ADME
hERG (KCNH2) [26] = target: T2, hERG (KCNH2); assay: Inhibition of human ERG expressed in HEK293 cells at 10 uM by thallium flux assay; format: cell-based; settings: HEK293 cells that express hERG
[27] = Toxicity in Sprague-Dawley rat VEPR model assessed as seizures at plasma concentration of 7.7 uM administered at 10 mg/kg, iv; format: organism-based; settings: in vivo
[28] = Plasma concentration in rat VERP model at 3 mg/kg, iv as 5 mins infusion measured 10 mins post dose; format: ADME, organism-based; how it was run: as §4
[29] = Toxicity in rabbit assessed as change in corrected QT time interval at 3 mg/kg as 30 mins infusion; format: organism-based, Oryctolagus cuniculus; settings: in vivo, iv, 0.5 h; how it was run: as §1

T1 sequence (P22460 whole entry): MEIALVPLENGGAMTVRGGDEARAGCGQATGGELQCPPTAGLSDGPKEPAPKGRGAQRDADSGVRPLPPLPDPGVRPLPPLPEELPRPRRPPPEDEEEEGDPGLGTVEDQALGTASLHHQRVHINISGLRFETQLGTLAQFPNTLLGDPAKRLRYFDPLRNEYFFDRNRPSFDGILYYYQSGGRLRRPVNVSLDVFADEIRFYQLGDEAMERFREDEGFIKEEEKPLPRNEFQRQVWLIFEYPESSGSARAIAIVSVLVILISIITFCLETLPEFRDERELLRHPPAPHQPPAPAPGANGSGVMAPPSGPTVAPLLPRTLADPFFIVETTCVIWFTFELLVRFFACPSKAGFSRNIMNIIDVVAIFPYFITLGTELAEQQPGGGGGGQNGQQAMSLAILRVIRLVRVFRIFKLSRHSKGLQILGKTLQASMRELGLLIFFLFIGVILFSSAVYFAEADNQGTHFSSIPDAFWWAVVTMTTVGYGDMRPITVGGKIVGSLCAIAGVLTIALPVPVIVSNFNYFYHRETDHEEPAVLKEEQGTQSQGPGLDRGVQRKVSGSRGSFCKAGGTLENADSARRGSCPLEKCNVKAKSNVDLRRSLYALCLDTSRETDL

Structure (SMILES): NC(=O)c1ccc(-c2cccc3nc(-c4cncnc4)nc(NCc4ccccn4)c23)cc1
- inhibition [1]: 8%

Structure (SMILES): Fc1ccc(-c2cccc3nc(-c4cncnc4)nc(NCc4ccccn4)c23)cc1
- IC50 [2]: 250 nM

Structure (SMILES): N#Cc1nc(NCc2ccccn2)c2c(-c3ccccc3)cccc2n1
- IC50 [2]: 50 nM
- IC50 [3]: > 80000 nM

Structure (SMILES): c1ccc(-c2cccc3nc(-c4cncs4)nc(NCc4ccccn4)c23)cc1
- IC50 [2]: 50 nM
- IC50 [3]: 6200 nM

Structure (SMILES): Cn1cncc1-c1nc(NCc2ccccn2)c2c(-c3ccccc3)cccc2n1
- IC50 [3]: 2700 nM
- inhibition [1]: 41%

Structure (SMILES): Clc1nc(NCc2ccccn2)c2ccc(-c3ccccc3)cc2n1
- inhibition [1]: 9%

Structure (SMILES): Cc1noc(C)c1-c1nc(NCc2ccccn2)c2c(-c3ccccc3)cccc2n1
- IC50 [2]: 90 nM
- IC50 [3]: 3100 nM

Structure (SMILES): c1ccc(-c2cccc3nc(-c4cn[nH]c4)nc(NCc4ccccn4)c23)cc1
- IC50 [2]: 160 nM
- inhibition at 1 µM (hERG (KCNH2) [4]): 88%

Structure (SMILES): COc1ncc(-c2nc(NCc3ccccn3)c3c(-c4ccccc4)cccc3n2)cn1
- IC50 [2]: 100 nM

Structure (SMILES): Fc1cccc(-c2cccc3nc(-c4cncnc4)nc(NCc4ccccn4)c23)c1
- inhibition [1]: 37%

Structure (SMILES): COCCNc1ncc(-c2nc(NCc3ccccn3)c3c(-c4ccccc4)cccc3n2)cn1
- inhibition [1]: 20%

Structure (SMILES): O=c1ccc(-c2nc(NCc3ccccn3)c3c(-c4ccccc4)cccc3n2)c[nH]1
- IC50 [2]: 110 nM
- inhibition at 0.3 µM (hERG (KCNH2) [5]): 91%

Structure (SMILES): Cc1nc(NCc2ccccn2)c2c(-c3ccccc3)cccc2n1
- IC50 [3]: 4600 nM
- inhibition [1]: 72%

Structure (SMILES): FC(F)(F)c1ccc(-c2cccc3nc(-c4cncnc4)nc(NCc4ccccn4)c23)cc1
- IC50 [2]: 150 nM

Structure (SMILES): NC(=O)c1nc(NCc2ccccn2)c2c(-c3ccccc3)cccc2n1
- inhibition [1]: 9%

Structure (SMILES): Clc1nc(NCc2ccccn2)c2c(-c3ccccc3)cccc2n1
- half-life [6]: 7.3 h
- Stability [7]: Unstable
- clearance [8]: 8.2 mL/min/kg
- IC50 [2]: 70 nM
- Activity (Oryctolagus cuniculus): 9%
- Vd [9]: 2.3 L/kg
- IC50 [3]: > 80000 nM
- Activity [10]: 0.1%
- Activity (Rattus norvegicus): 98%
- Activity [11]: -3.2%
- Activity [12]: -1%
- concentration at 0.5 h [13]: 9.1 µM
- concentration at 10 min [14]: 26 µM
- half-life [15]: 1.9 h
- bioavailability [16]: 10%
- inhibition [1]: 86%

Structure (SMILES): c1ccc(-c2cccc3nc(-c4cccnc4)nc(NCc4ccccn4)c23)cc1
- remaining at 10 min [17]: 22%
- remaining at 10 min [18]: 7%
- IC50 [2]: 60 nM
- inhibition (INH) (Cytochrome P450 2C19 [19]): Active
- inhibition (INH) (Cytochrome P450 2C9 [20]): Active

Structure (SMILES): c1ccc(-c2cccc3nc(C4CC4)nc(NCc4ccccn4)c23)cc1
- IC50 [2]: 170 nM

Structure (SMILES): Clc1nc(NCc2ccccn2)c2cccc(-c3ccccc3)c2n1
- inhibition [1]: 9%

Structure (SMILES): COc1cncc(-c2nc(NCc3ccccn3)c3c(-c4ccccc4)cccc3n2)c1
- IC50 [2]: 120 nM

Structure (SMILES): CN(C)c1nc(NCc2ccccn2)c2c(-c3ccccc3)cccc2n1
- IC50 [3]: 2500 nM
- inhibition [1]: 59%

Structure (SMILES): Clc1nc(NCc2ccccn2)c2cc(-c3ccccc3)ccc2n1
- inhibition [1]: 14%

Structure (SMILES): Cc1n[nH]c(C)c1-c1nc(NCc2ccccn2)c2c(-c3ccccc3)cccc2n1
- inhibition [1]: 20%

Structure (SMILES): c1ccc(-c2cccc3nc(-c4ccncc4)nc(NCc4ccccn4)c23)cc1
- IC50 [2]: 40 nM
- IC50 [3]: 6700 nM

Structure (SMILES): N#Cc1ccc(-c2nc(NCc3ccccn3)c3c(-c4ccccc4)cccc3n2)cn1
- IC50 [2]: 130 nM
- inhibition at 1 µM (hERG (KCNH2) [4]): 51%

Structure (SMILES): c1ccc(-c2cccc3nc(-c4cncnc4)nc(NCc4ccccn4)c23)cc1
- concentration at 10 min [21]: 25 µM
- half-life [6]: 15 h
- concentration at 10 min [22]: 7.7 µM
- inhibition (INH) (Cytochrome P450 2C19 [23]): Active
- concentration at 10 min [24]: 8.8 µM
- inhibition (INH) (Cytochrome P450 2C9 [25]): Active
- remaining at 10 min [17]: 75%
- inhibition at 10 µM (hERG (KCNH2) [26]): 43%
- remaining at 10 min [18]: 58%
- clearance [8]: 4.6 mL/min/kg
- IC50 [2]: 90 nM
- Activity (Oryctolagus cuniculus): 21.4%
- Activity [27]: Non-Toxic
- Vd [9]: 5.2 L/kg
- Activity [10]: -3.4%
- Activity (Rattus norvegicus): Non-Toxic
- Activity [11]: -3.1%
- Activity [12]: -3.8%
- concentration at 0.5 h [13]: 2.7 µM
- concentration at 10 min [28]: 3.1 µM
- half-life [15]: 3.5 h
- bioavailability [16]: 6.3%
- Time [29]: 13 ms

Structure (SMILES): FC(F)(F)c1nc(NCc2ccccn2)c2c(-c3ccccc3)cccc2n1
- IC50 [2]: 80 nM
- IC50 [3]: 10000 nM
